# Screening results deposited in PubChem by several laboratories.
# Sampled rows, rich in hits. Any-hit rate of the full collection: about 2.6%.
# PRMT1 FP inh – blocks human protein arginine methyltransferase 1; Q99873; recombinant PRMT1, activity-based probe fluorescence polarization; inhibition, % at 2.79 µM; 370,000 tested, 1.3% active;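 active = inhibition above about 21% made by adding two undisclosed values, limit read from the data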
# TDP2 absorb – TDP2 (human) inhibition, absorbance primary screen | 370,000 tested, 0.34% active | O95551 | inhibition, % at 12.8 µM | recombinant TDP2, T5PNP hydrolysis, p-nitrophenol absorbance 415 nm;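 active = inhibition above the mean of all tested compounds plus 3 SD, set per campaign, cut at about 25% in these data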;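 also: 0% = DMSO with enzyme and 100% = buffer with substrate but no TDP2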
#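 Test system: Human TDP2 enzyme | Reagent: 5 mM T5PNP | Compound dosing: 12.8 µM single point, 1% DMSO | Incubation: Enzyme reaction with compound for 2 h at 37 °C | Technique: p-Nitrophenol epi absorbance | Read-out: % inhibition relative to enzyme-containing and enzyme-free wells | Benchmarks: High control without enzyme, low control DMSO plus TDP2 | Replicates: Singlicate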
# Apaf1 inhib – blocks human Apaf-1 apoptosome activity; reconstituted apoptosome caspase-3 activity, DEVD-Rh110 fluorescence; 330,000 tested, 0.71% active; inhibition, % at 20 µM; AID 489030; active = inhibition of at least 40% at 20 µM;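 also: plate controls were DMSO wells for no effect and DEVD-CHO caspase inhibitor wells for full effect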
#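 Assay system – apoptosome proteins · Medium – Hepes buffer, pH 7.5 · Also added – cytochrome c with DEVD-Rh110 · Timing – 30 min compound preincubation, 50 min activation, room temperature · Detection – Rh110 fluorescence, excitation 480 nm, emission 540 nm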
# GSTO1 inh – counter-screen for RBBP9 inhibitors: inhibitors of human GSTO1; recombinant GSTO1, activity-based probe fluorescence polarization; inhibition, % at 5.96 µM; 300,000 tested, 1.1% active; AID 1974;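 active = inhibition above the campaign mean inhibition plus 3 SD, cut at about 35% in these data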;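 also: 0% = GSTO1-1 with DMSO and 100% = wells lacking GSTO1-1 enzyme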
# Target sequence (P78417 whole entry, looked up): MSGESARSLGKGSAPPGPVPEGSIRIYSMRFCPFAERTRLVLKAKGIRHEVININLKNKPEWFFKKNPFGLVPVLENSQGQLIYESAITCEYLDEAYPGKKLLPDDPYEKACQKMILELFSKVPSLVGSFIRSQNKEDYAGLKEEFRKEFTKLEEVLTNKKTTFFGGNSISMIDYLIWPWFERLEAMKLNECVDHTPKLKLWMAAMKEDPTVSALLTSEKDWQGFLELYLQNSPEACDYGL
# PAD4 inh – PAD4 (human) enzyme inhibition | 330,000 tested, 0.41% active | recombinant PAD4, RCA probe fluorescence polarization | AID 485272 | inhibition, % at 6.36 µM;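 active = percent inhibition above a cutoff equal to the mean of all tested compounds plus 3 SD, cut at about 15% in these data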;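 also: 0% = PAD4 with RCA probe and DMSO and 100% = probe without PAD4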
# GSTO1 confirm – confirmation of human GSTO1 inhibitors; shares compounds with GSTO1 inh; recombinant GSTO1, probe fluorescence polarization; inhibition, % at 5.96 µM; 2,400 tested, 54% active;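 active = inhibition above the primary screen's cutoff, its mean inhibition plus 3 SD, cut at about 35% in these data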;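 also: loss of polarization as inhibitors block binding of rhodamine sulfonate ester activity probe; 0% = GSTO1 with DMSO and 100% = wells lacking GSTO1 enzyme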
# GSTO1 ABPP inh – GSTO1 (human) inhibition by gel ABPP; shares compounds with GSTO1 inh; recombinant GSTO1, gel ABPP SE-Rh probe fluorescence; inhibition, % at 1 µM; 130 tested, 30% active;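 active = inhibition of the enzyme GSTO1 above about 75%, limit read from the data; inactive = inhibition below that limit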
# An asterisk follows results filed as active; . = not tested or not shown.
SMILES,PRMT1 FP inh,TDP2 absorb,Apaf1 inhib,GSTO1 inh,PAD4 inh,GSTO1 confirm,others
CCN1CCN(Cc2cccnc2)CC1,-1,-10,-4,6,-1,.,
COC(/C(C)=C/C=C/C(C)=C/c1coc(C)n1)C(C)C1CC(O)C2(C)OC2C=CC(C)C2CC(CC(=O)O2)CC2OC2C(=O)O1 (stereo not drawn),-3,-7,.,.,.,.,
CCCOC(=O)c1c(N)n(Cc2cccs2)c2nc3ccccc3nc12,-2,9,29,42*,-19,-2,
Cc1ccccc1NC(=O)N1Cc2ccccc2-n2nncc2C1,-2,13,.,.,.,.,
O=C1C=CC(=O)C2C1C1(Cl)C(Cl)=C(Cl)C2(Cl)C1(Cl)Cl (stereo not drawn),2,4,.,.,.,.,
C=CCN1C(=O)NC(=O)/C(=C\c2ccc(-c3ccccc3[N+](=O)[O-])o2)C1=O,17,12,-8,17,-1,.,
CN1C[C@H](CO)C=C2c3cccc4[nH]cc(c34)C[C@H]21,23*,13,30,18,0,.,
CCOC(=O)c1cc2c(cn1)[C@@H](CCO)NC2,1,-6,.,.,.,.,
O=[N+]([O-])c1cc(S(=O)(=O)c2ccc(O)c([N+](=O)[O-])c2)ccc1O,13,-17,1,40*,-6,49*,
COC(=O)[C@@]1(Sc2ccc(C)cc2)CC(=O)N(P(=O)(OC)OC)[C@@H]1c1ccccc1,9,-4,.,.,.,.,
CC(=O)N1c2ccccc2C(c2ccccc2)=NCC1C(=O)NCc1ccccc1 (stereo not drawn),4,6,.,.,.,.,
Cc1cc(=O)[nH]c(CCl)n1,2,5,2,67*,-4,90*,GSTO1 ABPP inh=14
O=C1NC(=O)N(Cc2ccco2)C(=O)/C1=C/c1ccc(-c2cccc([N+](=O)[O-])c2)o1,.,.,8,40*,0,27,
OCC(Cl)CCl (stereo not drawn),0,8,-5,.,-2,.,
C=CCn1c(O)c(N=Nc2c(C)n(C)n(-c3ccccc3)c2=O)c(=O)[nH]c1=S,-2,-7,-3,36*,-2,.,
N#CCC[C@H]1CC[C@]2(CCCN(Cc3ccccn3)C2)O1,-1,-10,.,.,.,.,
CN(C)[C@@H]1C(=O)C(C(N)=O)=C(O)[C@@]2(O)C(=O)C3=C(O)c4c(O)cccc4[C@@](C)(O)[C@H]3[C@H](O)[C@@H]12,61*,12,3,61*,-4,69*,
O=c1[nH]c(=O)n(Cc2ccco2)c(O)c1C=NCc1ccc2c(c1)OCO2,23*,-20,-8,0,-1,.,
Cc1c(N=Nc2c(O)[nH]c(=S)[nH]c2=O)c(=O)n(-c2ccccc2)n1C,0,3,-2,57*,3,6,
CCOC(=O)C(NC(=O)CC)(Nc1ccc(C(O)(C(=O)OCC)C(F)(F)F)cc1C)C(F)(F)F (stereo not drawn),2,-8,2,7,-2,.,
O=C(CCl)Nc1nccs1,-3,10,-1,92*,-1,99*,
O=C(CN1C(=O)[C@@H](Cc2c[nH]c3ccccc23)N=C(c2ccccc2)c2ccccc21)NC1CCCCC1,0,-3,.,.,.,.,
O=[N+]([O-])c1c(Cl)c(Cl)c(Cl)c(Cl)c1Cl,-1,3,.,.,.,.,
CCC(=O)Nc1ccc(Cl)c(Cl)c1,4,-8,.,.,.,.,
COc1ccc2c3c([nH]c2c1)C(C)=NCC3,2,-2,-1,-2,-22,.,
SMILES,PRMT1 FP inh,TDP2 absorb,Apaf1 inhib,GSTO1 inh,PAD4 inh,GSTO1 confirm,others
Nc1c(C(=O)OC2CCCCC2)c2nc3ccccc3nc2n1CC1CCCO1 (stereo not drawn),4,20,32,42*,-13,-2,
Cc1ccc(NC(=O)CSc2nnc([C@@H](N)Cc3c[nH]c4ccccc34)o2)c(C)c1,8,4,1,2,-2,.,
O=C(O)c1cccc2c1NC(C(=O)O)C1CC(Sc3ccccc3[N+](=O)[O-])C(Cl)C21 (stereo not drawn),81*,17,.,39*,4,-21,
Cc1cc(NC(=O)CCl)nn1C,-4,-26,6,85*,1,86*,
CNCCc1ccc(O)c(O)c1,21*,-2,-6,73*,-5,8,
COCC(C)OC(=O)c1c(N)n(Cc2ccco2)c2nc3ccccc3nc12 (stereo not drawn),10,6,61*,59*,-11,18,
Cc1cccc(-n2c(C)nc3ccc(Cl)cc3c2=O)c1,-10,0,0,-1,-3,.,
